Target: T1, Angiotensin-converting enzyme (Oryctolagus cuniculus, UniProt P12822)
T1 sequence (P12822 whole entry): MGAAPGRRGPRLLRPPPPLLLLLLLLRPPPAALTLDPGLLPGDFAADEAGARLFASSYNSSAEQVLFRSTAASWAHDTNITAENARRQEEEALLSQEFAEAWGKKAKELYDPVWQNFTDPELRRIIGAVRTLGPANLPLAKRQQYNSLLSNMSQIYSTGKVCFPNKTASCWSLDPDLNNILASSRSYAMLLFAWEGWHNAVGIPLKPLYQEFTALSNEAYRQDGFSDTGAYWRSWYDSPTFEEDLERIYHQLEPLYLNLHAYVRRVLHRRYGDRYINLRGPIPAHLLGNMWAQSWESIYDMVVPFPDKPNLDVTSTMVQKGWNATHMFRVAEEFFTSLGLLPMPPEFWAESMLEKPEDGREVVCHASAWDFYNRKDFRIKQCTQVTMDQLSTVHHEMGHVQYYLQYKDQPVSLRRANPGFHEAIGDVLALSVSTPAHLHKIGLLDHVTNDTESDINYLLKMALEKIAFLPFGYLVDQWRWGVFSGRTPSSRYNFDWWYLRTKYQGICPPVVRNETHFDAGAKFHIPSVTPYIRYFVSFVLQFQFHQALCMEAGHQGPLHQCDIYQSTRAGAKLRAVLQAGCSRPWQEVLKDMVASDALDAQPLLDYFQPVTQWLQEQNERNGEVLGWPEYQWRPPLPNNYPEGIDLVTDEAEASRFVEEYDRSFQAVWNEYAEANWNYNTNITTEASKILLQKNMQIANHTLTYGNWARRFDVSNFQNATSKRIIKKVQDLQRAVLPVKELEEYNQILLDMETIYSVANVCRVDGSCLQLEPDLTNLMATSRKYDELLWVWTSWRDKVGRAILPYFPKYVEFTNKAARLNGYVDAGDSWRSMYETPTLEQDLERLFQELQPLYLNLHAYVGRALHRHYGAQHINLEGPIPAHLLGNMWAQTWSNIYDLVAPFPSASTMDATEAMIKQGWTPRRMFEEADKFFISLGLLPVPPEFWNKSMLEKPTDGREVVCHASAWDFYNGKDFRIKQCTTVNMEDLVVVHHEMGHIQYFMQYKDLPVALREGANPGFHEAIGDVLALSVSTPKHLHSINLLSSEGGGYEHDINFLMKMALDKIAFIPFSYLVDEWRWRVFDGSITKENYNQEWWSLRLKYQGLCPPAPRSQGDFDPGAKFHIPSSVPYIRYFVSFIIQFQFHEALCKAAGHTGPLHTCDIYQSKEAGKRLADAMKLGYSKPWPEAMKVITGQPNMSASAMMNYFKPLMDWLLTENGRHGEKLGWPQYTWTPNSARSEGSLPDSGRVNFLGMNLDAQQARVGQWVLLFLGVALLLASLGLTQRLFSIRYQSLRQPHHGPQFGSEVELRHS
Experiment: In vitro inhibition of Angiotensin I converting enzyme with relative to captopril(=1)
Outline: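 Crude ACE from rabbit lung acetone powder extracted in 50 mM potassium phosphate pH 8.3, spun 40000g. Final assay: 100 mM phosphate pH 8.3, 300 mM NaCl, 5 mM hippuryl-His-Leu; enzyme added last, 30 min at 37 °C, stopped with HCl. Hippuric acid extracted into EtOAc, dried, redissolved in water, read by absorbance.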

Compound: O=C(O)[C@@H]1CCCN1C(=O)CCS
- IC50: 200 nM
